Experimental findings from ChEMBL document CHEMBL2311272, “Design of a new fluorescent probe: pyrrole/imidazole hairpin polyamides with pyrene conjugation at their γ-turn” (Bioorg Med Chem, 2013) are described below.

Bounds are passed on as bounds.

Assay [1] in a line: Binding affinity to 5'-biotin-labeled GCTAGTC-CAGGCTTTTGCCTGGACTAGC-3' DNA (unknown origin) by surface plasmon resonance assay. The gist of the method:
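Biacore SPR at 25 °C. Biotinylated hairpin DNA is captured on a streptavidin SA chip. Polyamides are diluted from 4 mM DMSO stocks into HBS-EP (10 mM HEPES […], 0.15 M NaCl, 3 mM EDTA, 0.005% P20) with 0.1% DMSO, which is also the running buffer. Samples are injected at 5 μL/min over 6.25 nM–4 μM. Regeneration uses running buffer or 10 mM glycine-HCl, pH 1.5. KD is obtained by model fitting.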
For orientation: Surface plasmon resonance follows binding to a sensor surface in real time, without labels.

Assay [2] is described as follows: Binding affinity to 5'-CCGAGTCCATACG-3' DNA (unknown origin) assessed as increase in fluorescence intensity at 200 nM by florescence assay relative to control. In short, it runs like this: (§1)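 Steady-state fluorescence of 200 nM pyrene conjugates mixed with target oligonucleotide duplex in 5 mM Na phosphate buffer, pH 7.0, 1% v/v DMF. Excitation at 345 nm, emission read at 386 nm. Measured at room temperature without oxygen removal. Intensity is compared with that of the conjugate alone.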

Assay [3] in a line: Binding affinity to 5'-CGTATGGACTCGG-3' DNA (unknown origin) assessed as increase in fluorescence intensity at 200 nM by florescence assay relative to control. In short, it runs like this:
as §1

For the compound `CN(C)CCCNC(=O)CCNC(=O)c1cc(NC(=O)c2cc(NC(=O)c3cc(NC(=O)c4nc(NC(=O)CCCNC(=O)c5cc(NC(=O)c6cc(NC(=O)c7nc(NC(=O)c8nc(NC(=O)CCNC(=O)CCCc9ccc%10ccc%11cccc%12ccc9c%10c%11%12)cn8C)cn7C)cn6C)cn5C)cn4C)cn3C)cn2C)cn1C`, the Kd (in general, a measure of binding affinity in units of concentration) in assay [1] was more than 10000 nM. Further, the fold change (FC) in assay [2] and in assay [3] was 3 throughout.
`CN(C)CCCNC(=O)CCNC(=O)c1cc(NC(=O)c2cc(NC(=O)c3cc(NC(=O)c4nc(NC(=O)CCCNC(=O)c5cc(NC(=O)c6cc(NC(=O)c7nc(NC(=O)c8nc(NC(=O)CCNC(=O)CCNC(=O)CCCc9ccc%10ccc%11cccc%12ccc9c%10c%11%12)cn8C)cn7C)cn6C)cn5C)cn4C)cn3C)cn2C)cn1C` registered a Kd in assay [1] of more than 10000 nM. Further, the fold change (FC) in assay [2] and in assay [3] was 3 throughout.
Take `CC(=O)Nc1cn(C)c(C(=O)Nc2cn(C)c(C(=O)Nc3cc(C(=O)Nc4cc(C(=O)NCC[C@@H](NC(=O)CCCc5ccc6ccc7cccc8ccc5c6c78)C(=O)Nc5cn(C)c(C(=O)Nc6cc(C(=O)Nc7cc(C(=O)Nc8cc(C(=O)NCCC(=O)NCCCN(C)C)n(C)c8)n(C)c7)n(C)c6)n5)n(C)c4)n(C)c3)n2)n1`: in assay [1], binding was put at a Kd of 1740 nM. Besides, the fold change (FC) in assay [2] and in assay [3] was 7 throughout.
The compound `CC(=O)Nc1cn(C)c(C(=O)Nc2cn(C)c(C(=O)Nc3cc(C(=O)Nc4cc(C(=O)NCC[C@@H](NC(=O)CCNC(=O)CCCc5ccc6ccc7cccc8ccc5c6c78)C(=O)Nc5cn(C)c(C(=O)Nc6cc(C(=O)Nc7cc(C(=O)Nc8cc(C(=O)NCCC(=O)NCCCN(C)C)n(C)c8)n(C)c7)n(C)c6)n5)n(C)c4)n(C)c3)n2)n1` showed a dissociation constant Kd in assay [1] of 17.3 nM. In addition, the fold change (FC) in assay [2] and in assay [3] was 4 each time.
